Measured values: ChEMBL document CHEMBL1933059, “Imidazo [4,5f][1,10] phenanthroline derivatives as inhibitor of c-myc gene expression in A549 cells via NF-κB pathway” (Bioorg Med Chem Lett, 2012)
pIC50: −log10 of the molar value.

Experiments:
A549 [1] = assay: Cytotoxicity against human A549 cells after 72 hrs by MTT assay; format: functional, cell-based; conditions: A549, 72 h
Method in brief: (§1)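 MTT growth-inhibition assay; IC50 values given as mean ± SD of triplicates.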

A549 [2] = assay: Induction of apoptosis in human A549 cells at 1 uM after 24 hrs by annexinV-propidium iodide staining-based flow cytometric analysis (reference value: 10.81%); format: functional
A549 [3] = assay: Inhibition of NFkappa B in human A549 cells assessed as decrease in c-myc protein expression at 1 to 5 uM by Western blot analysis; format: cell-based; conditions: TDE = time-dependent effect
Method in brief: (§2)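 A549 cells treated at 1, 2.5 and 5 μM. Timepoints: IκBα 24 h, p65 24 h, c-myc 24 and 48 h. Total cell lysates resolved on 10% polyacrylamide gels and immunoblotted with protein-specific antibodies. β-actin and GAPDH serve as internal controls. Mean ± SD of triplicates.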

A549 [4] = assay: Induction of IkappaBalpha protein expression in human A549 cells after 24 hrs by Western blot analysis; format: functional, cell-based; method in brief: as §2
[5] = Cytotoxicity against human HO8910 cells after 72 hrs by MTT assay; format: functional, cell-based; conditions: HO-8910, 72 h; method in brief: as §1
HepG2 = assay: Cytotoxicity against human HepG2 cells after 72 hrs by MTT assay; format: functional, cell-based; conditions: HepG2, 72 h; method in brief: as §1
A549 [6] = assay: Induction of apoptosis in human A549 cells at 5 uM after 24 hrs by annexinV-propidium iodide staining-based flow cytometric analysis (reference value: 10.81%); format: functional
Bel-7402 = assay: Cytotoxicity against human Bel7402 cells after 72 hrs by MTT assay; format: functional, cell-based; conditions: Bel-7402, 72 h; method in brief: as §1
A-375 = assay: Cytotoxicity against human A375 cells after 72 hrs by MTT assay; format: functional, cell-based; conditions: A-375, 72 h; method in brief: as §1
A549 [7] = assay: Inhibition of NFkappa B in human A549 cells assessed as down regulation of NF-kappaB p65 protein expression at 1 to 5 uM by Western blot analysis; format: cell-based; conditions: TDE = time-dependent effect; method in brief: as §2
A549 [8] = assay: Inhibition of NFkappa B in human A549 cells assessed as decrease in c-myc protein expression after 24 to 48 hrs by Western blot analysis; format: cell-based; method in brief: as §2
A549 [9] = assay: Inhibition of NFkappa B in human A549 cells assessed as down regulation of NF-kappaB p65 protein expression after 24 hrs by Western blot analysis; format: cell-based; method in brief: as §2
A549 [10] = assay: Induction of apoptosis in human A549 cells at 2.5 uM after 24 hrs by annexinV-propidium iodide staining-based flow cytometric analysis (reference value: 10.81%); format: functional
A549 [11] = assay: Down regulation of c-myc gene expression in human A549 cells after 24 to 48 hrs by qRT-PCR analysis; format: functional, cell-based
[12] = Cytotoxicity against human CNE1 cells after 72 hrs by MTT assay; format: functional, cell-based; conditions: CNE; method in brief: as §1

COc1ccc(-c2nc3c4cccnc4c4ncccc4c3[nH]2)cc1
pIC50 (A549 [1]): 5.87

CCCOc1ccc(-c2nc3c4cccnc4c4ncccc4c3[nH]2)cc1
pIC50 (A549 [1]): 4.74

Fc1ccc(-c2nc3c4cccnc4c4ncccc4c3[nH]2)cc1
pIC50 (A549 [1]): 5.96

CC(C)Oc1ccc(-c2nc3c4cccnc4c4ncccc4c3[nH]2)cc1
pIC50 (A549 [1]): 4.50

FC(F)(F)c1ccc(-c2nc3c4cccnc4c4ncccc4c3[nH]2)cc1
pIC50 (A549 [1]): 5.76

Brc1ccc(-c2nc3c4cccnc4c4ncccc4c3[nH]2)cc1
Activity (A549 [2]): 35.26% | inhibition (A549 [3]): tde | Activity (A549 [4]): Dose-dependent effect | pIC50 [5]: 5.81 | pIC50 (HepG2): 5.37 | Activity (A549 [6]): 50.94% | pIC50 (Bel-7402): 5.24 | pIC50 (A549 [1]): 6.07 | pIC50 (A-375): 6.01 | inhibition (A549 [7]): tde | inhibition (A549 [8]): Dose-dependent effect | inhibition (A549 [9]): Dose-dependent effect | Activity (A549 [10]): 43.26% | Activity (A549 [11]): Dose-dependent effect | pIC50 [12]: 5.92

CCOc1ccc(-c2nc3c4cccnc4c4ncccc4c3[nH]2)cc1
pIC50 (A549 [1]): 5.71

Cc1ccc(-c2nc3c4cccnc4c4ncccc4c3[nH]2)cc1
pIC50 (A549 [1]): 5.88

CCCCOc1ccc(-c2nc3c4cccnc4c4ncccc4c3[nH]2)cc1
pIC50 (A549 [1]): 4.45

Clc1ccc(-c2nc3c4cccnc4c4ncccc4c3[nH]2)cc1
pIC50 (A549 [1]): 5.97
